According to ChEMBL document CHEMBL1671789, “Evaluation of quinazoline analogues as glucocerebrosidase inhibitors with chaperone activity” (J Med Chem, 2011):
Positions count from the first letter of the chain named. Calls of active or inactive are those of the source. Unless noted, the rule behind the calls is not given here.

Assays:
[1] = target: T1, Lysosomal acid glucosylceramidase (Homo sapiens) (UniProt P04062); test: Binding affinity to recombinant Gcase assessed as change in melting temperature at 500 uM by fluorescence thermal shift technique
T1 sequence (whole entry): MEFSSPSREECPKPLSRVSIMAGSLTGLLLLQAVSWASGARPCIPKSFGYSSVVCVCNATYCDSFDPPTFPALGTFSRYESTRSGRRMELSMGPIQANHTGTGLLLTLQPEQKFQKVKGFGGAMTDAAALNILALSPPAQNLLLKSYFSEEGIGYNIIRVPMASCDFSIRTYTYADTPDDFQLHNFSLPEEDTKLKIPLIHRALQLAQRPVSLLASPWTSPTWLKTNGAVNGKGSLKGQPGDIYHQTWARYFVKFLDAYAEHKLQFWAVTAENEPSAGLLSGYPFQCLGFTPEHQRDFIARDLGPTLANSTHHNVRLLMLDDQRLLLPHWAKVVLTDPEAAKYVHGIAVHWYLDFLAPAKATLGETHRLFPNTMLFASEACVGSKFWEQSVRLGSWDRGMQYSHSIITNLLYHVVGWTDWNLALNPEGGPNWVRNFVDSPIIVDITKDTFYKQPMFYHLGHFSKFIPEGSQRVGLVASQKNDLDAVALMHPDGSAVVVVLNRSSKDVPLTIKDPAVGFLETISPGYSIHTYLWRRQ
Outline: (§1)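 Differential scanning fluorometry on recombinant wild-type GC at 2 μM final with SYPRO Orange, in 150 mM phosphate/citrate pH 4.8. 12-point DMSO dilution series, final 0.1–600 μM, 2% DMSO final; DMSO-only control. Heated 20 to 95 °C at 0.1 °C/s. Fluorescence read at 490 nm excitation, 575 nm emission. Tm derived from melt curves; shift is relative to the protein-only control.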

[2] = target: T1, Lysosomal acid glucosylceramidase (Homo sapiens)
[3] = system: T2, Lysosomal acid glucosylceramidase (Homo sapiens), P04062 [N409S]; test: Increase of GCase N370S mutant trafficking to lysosomes in human fibroblast cells assessed as colocalization of Gcase with Lamp2 at 5 uM after 5 days by immunofluorescence method; format: cell-based
T2 sequence (whole entry): T1 sequence (whole entry) with N409S
Outline: (§2)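 Primary dermal fibroblasts from N370S/N370S Gaucher patients and a control, in chamber slides. Compounds given for five days, range 1 nM to 25 μM. Cells fixed in 3% paraformaldehyde and permeabilized with 0.1% Triton-X. Stained with rabbit anti-GCase R386 (1:500) and mouse anti-LAMP1 or LAMP-2 (1:100), then Alexa-conjugated secondaries and DAPI. Imaged by confocal microscopy for GC/LAMP2 colocalization.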

[4] = target: T1, Lysosomal acid glucosylceramidase (Homo sapiens); test: Binding affinity to recombinant Gcase assessed as change in melting temperature at 300 uM by fluorescence thermal shift technique; outline: as §1
[5] = target: T1, Lysosomal acid glucosylceramidase (Homo sapiens); remark: listed apart in the source
[6] = Inhibition of alpha-galactosidase
[7] = target: T1, Lysosomal acid glucosylceramidase (Homo sapiens); remark: listed apart in the source
[8] = target: T1, Lysosomal acid glucosylceramidase (Homo sapiens); remark: listed apart in the source
[9] = target: T1, Lysosomal acid glucosylceramidase (Homo sapiens); remark: listed apart in the source
[10] = Inhibition of alpha-glucosidase
[11] = target: T1, Lysosomal acid glucosylceramidase (Homo sapiens); test: Increase of GCase trafficking to lysosomes in human fibroblast cells assessed as colocalization of Gcase with Lamp2 at 5 uM after 5 days by immunofluorescence method; format: cell-based; outline: as §2
[12] = target: T1, Lysosomal acid glucosylceramidase (Homo sapiens); remark: listed apart in the source
[13] = target: T1, Lysosomal acid glucosylceramidase (Homo sapiens); test: Binding affinity to recombinant Gcase assessed as change in melting temperature at 400 uM by fluorescence thermal shift technique; outline: as §1
[14] = target: T1, Lysosomal acid glucosylceramidase (Homo sapiens); remark: listed apart in the source
[15] = target: T1, Lysosomal acid glucosylceramidase (Homo sapiens); test: Binding affinity to recombinant Gcase assessed as change in melting temperature at 600 uM by fluorescence thermal shift technique; outline: as §1
[16] = system: T2, Lysosomal acid glucosylceramidase (Homo sapiens), P04062 [N409S]; test: Increase of GCase N370S mutant trafficking to lysosomes in human fibroblast cells assessed as colocalization of Gcase with Lamp2 at 10 uM after 5 days by immunofluorescence method; format: cell-based; outline: as §2
[17] = target: T1, Lysosomal acid glucosylceramidase (Homo sapiens); test: Increase of GCase trafficking to lysosomes in human fibroblast cells assessed as colocalization of Gcase with Lamp2 at 10 uM after 5 days by immunofluorescence method; format: cell-based; outline: as §2

| Compound | ΔTm [1] [°C] | ΔTm [2] [°C] | Activity [3] | ΔTm [4] [°C] | ΔTm [5] [°C] | Activity [6] | ΔTm [7] [°C] | ΔTm [8] [°C] | ΔTm [9] [°C] | Activity [10] | Activity [11] | ΔTm [12] [°C] | ΔTm [13] [°C] | ΔTm [14] [°C] | ΔTm [15] [°C] | Activity [16] | Activity [17] |
| --- | --- | --- | --- | --- | --- | --- | --- | --- | --- | --- | --- | --- | --- | --- | --- | --- | --- |
| COc1ccccc1S(=O)(=O)N1CCN(c2nc(-c3cccs3)nc3ccccc23)CC1 | 7.69 | 3.97 | Active | 7.48 | 0.55 | inactive | 6.86 | 0.6 | -0.76 | inactive | Active | -0.01 | 8.09 |  |  |  |  |
| O=S(=O)(c1ccc2c(c1)OCCO2)N1CCN(c2nc(-c3cccs3)nc3ccccc23)CC1 | 23.4 | 19.3 | Active | 22.8 | 0.24 | inactive | 20.7 | 0.37 | 13.3 | inactive | Active | 11.7 | 22.8 | 5.39 | 24.3 |  |  |
| O=S(=O)(c1ccc2ccccc2c1)N1CCN(c2nc(-c3cccs3)nc3ccccc23)CC1 |  | 14.5 |  | 19.8 | -0.19 | inactive | 17.3 | -1.33 | 10.8 | inactive |  | 4.35 | 19.9 | 1.6 |  | Active | Active |
| OC[C@H]1CNC[C@@H](O)[C@@H]1O | 8.75 | 7.94 |  | 8.98 | 1.16 | inactive | 8.25 | 0.4 | 6.72 | inactive |  | 5.5 | 9.56 |  |  | Active | Active |
